Test results: ChEMBL document CHEMBL1123026, “Preparation and antiarthritic and analgesic activity of 4,5-diaryl-2-(substituted thio)-1H-imidazoles and their sulfoxides and sulfones” (1985)

Experiments:
Assay type in all cases: functional
Mus musculus [1] = experiment: Effective dose by mouse phenyl-p-benzoquinone writhing (PQW)assay after peroral administration; activity value ranges from (7.5-51.9); conditions: po
In short: (§1)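 Fasted (17-21 h) female white mice, 5-20 per double-blind test, dosed orally with compound suspended in 1% methylcellulose. 0.20 mL aqueous 0.01% phenyl-p-benzoquinone given i.p. 6 min before a 10-min observation for stretching/writhing. ED50 (dose protecting 50% of mice) calculated by the moving-average method.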

Rattus norvegicus [2] = experiment: Effective dose determined against rat adjuvant arthritis after peroral administration; conditions: po
In short: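 Male Lewis rats (130-150 g) given 0.1 mL Mycobacterium butyricum adjuvant (5 mg/mL in mineral oil) s.c. into the right hind paw; arthritis developed for 2 weeks. Groups of 10 matched for severity were dosed orally by gavage in PVA-acacia vehicle (10 mL/kg) for 7 days. Uninjected left paw volume was measured the day after the last dose. Percent decrease was calculated vs arthritic and nonarthritic controls. ED50 was read from a visually fitted semilog dose-response line.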

Mus musculus [3] = experiment: Effective dose by mouse phenyl-p-benzoquinone writhing (PQW)assay after peroral administration; 30.9-197.0; conditions: po
Mus musculus [4] = experiment: Effective dose determined by mouse phenyl-p-benzoquinone writhing (PQW) assay after peroral administration; conditions: po; in short: as §1
Rattus norvegicus [5] = experiment: Decrease in paw volume was evaluated at dose 150 mg/kg
In short: (§2)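 Male Lewis rats (130-150 g) got 0.1 mL adjuvant (heat-killed Mycobacterium butyricum, 5 mg/mL in mineral oil) subplantar in the right hind paw and were left 2 weeks. Groups of 10 matched for severity were dosed orally by gavage (PVA-acacia vehicle, 10 mL/kg) for 7 days. Uninjected left hind paw volume was read the next day. % decrease = (arthritic control − treated)/(arthritic − nonarthritic control) × 100; Student's t-test.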

Mus musculus [6] = experiment: Effective dose by mouse phenyl-p-benzoquinone writhing (PQW)assay after peroral administration; activity value ranges from (1.2-4.5); conditions: po
Mus musculus [7] = experiment: Effective dose by mouse phenyl-p-benzoquinone writhing (PQW)assay after peroral administration; activity value ranges from (10.9-40.0); conditions: po; in short: as §1
Rattus norvegicus [8] = experiment: Decrease in paw volume by the effect of compound at a dose of 30 mg/kg; in short: as §2
Mus musculus [9] = experiment: Effective dose by mouse phenyl-p-benzoquinone writhing (PQW)assay after peroral administration; 6.8-17.7; conditions: po
Mus musculus [10] = experiment: Effective dose by mouse phenyl-p-benzoquinone writhing (PQW)assay after peroral administration; activity value ranges from (9.2 - 43.6); conditions: po; in short: as §1
Mus musculus [11] = experiment: Effective dose by mouse phenyl-p-benzoquinone writhing (PQW)assay after peroral administration; activity value ranges from (2.6-10.7); conditions: po; in short: as §1
Mus musculus [12] = experiment: Effective dose by mouse phenyl-p-benzoquinone writhing (PQW)assay after peroral administration; activity value ranges from (4.8 - 25.4); conditions: po; in short: as §1
Mus musculus [13] = experiment: Effective dose by mouse phenyl-p-benzoquinone writhing (PQW)assay after peroral administration; activity value ranges from (0.9-4.5); conditions: po
Mus musculus [14] = experiment: Effective dose by mouse phenyl-p-benzoquinone writhing (PQW)assay after peroral administration; activity value ranges from (8.4-80.4); conditions: po; in short: as §1
Rattus norvegicus [15] = experiment: Decrease in paw volume by the effect of compound at a dose of 25 mg/kg; in short: as §2
Rattus norvegicus [16] = experiment: Decrease in paw volume was evaluated at dose 50 mg/kg; in short: as §2
Mus musculus [17] = experiment: Effective dose by mouse phenyl-p-benzoquinone writhing (PQW)assay after peroral administration; activity value ranges from (4.6 - 21.7); conditions: po; in short: as §1
Mus musculus [18] = experiment: Effective dose by mouse phenyl-p-benzoquinone writhing (PQW)assay after peroral administration; activity value ranges from (28.6-55.9); conditions: po; in short: as §1
Mus musculus [19] = experiment: Effective dose by mouse phenyl-p-benzoquinone writhing (PQW)assay after peroral administration; 3.1-14.0; conditions: po
Mus musculus [20] = experiment: Effective dose by mouse phenyl-p-benzoquinone writhing (PQW)assay after peroral administration; 4.5-25.9; conditions: po
Mus musculus [21] = experiment: Effective dose by mouse phenyl-p-benzoquinone writhing (PQW)assay after peroral administration; activity value ranges from (15.9-183); conditions: po; in short: as §1
Mus musculus [22] = experiment: Effective dose by mouse phenyl-p-benzoquinone writhing (PQW)assay after peroral administration; activity value ranges from (0.66-2.55); conditions: po
Mus musculus [23] = experiment: Effective dose by mouse phenyl-p-benzoquinone writhing (PQW)assay after peroral administration; activity value ranges from (57.4 - 203.2); conditions: po; in short: as §1
Mus musculus [24] = experiment: Effective dose by mouse phenyl-p-benzoquinone writhing (PQW)assay after peroral administration; activity value ranges from (18.6-69.6); conditions: po; in short: as §1
Mus musculus [25] = experiment: Effective dose by mouse phenyl-p-benzoquinone writhing (PQW)assay after peroral administration; activity value ranges from (8.8-36.8); conditions: po; in short: as §1
Mus musculus [26] = experiment: Effective dose by mouse phenyl-p-benzoquinone writhing (PQW)assay after peroral administration; 0.23-0.53; conditions: po
Mus musculus [27] = experiment: Effective dose by mouse phenyl-p-benzoquinone writhing (PQW)assay after peroral administration; activity value ranges from (49.8-84.8); conditions: po; in short: as §1
Mus musculus [28] = experiment: Effective dose by mouse phenyl-p-benzoquinone writhing (PQW)assay after peroral administration; activity value ranges from (0.37-1.22); conditions: po

O=S(=O)(c1nc(-c2cccc(Cl)c2)c(-c2ccccc2)[nH]1)C(F)(F)C(F)F was tested, and the ED50 (Mus musculus [1]) was 19.8 mg/kg and the ED50 (Rattus norvegicus [2]) was 0.04 mg/kg.
For COc1ccc(-c2[nH]c(SC(F)(F)F)nc2-c2ccc(F)cc2)cc1, the ED50 (Mus musculus [3]) was 78 mg/kg.
For FC(F)(F)CSc1nc(-c2ccccc2)c(-c2ccccc2)[nH]1, the ED50 (Mus musculus [4]) was over 130 mg/kg and the Decrease (Rattus norvegicus [5]) was 54%.
O=S(=O)(c1nc(-c2ccc(Cl)cc2)c(-c2ccc(Cl)cc2)[nH]1)C(F)F gave an ED50 (Mus musculus [6]) of 2.3 mg/kg.
Compound O=S(=O)(c1nc(-c2cccc(Cl)c2)c(-c2cccc(Cl)c2)[nH]1)C(F)(F)C(F)F has an ED50 (Mus musculus [7]) of 20.9 mg/kg.
COc1ccc(-c2nc([S+]([O-])C(C)C)[nH]c2-c2ccc(OC)cc2)cc1 (configuration not stated) was tested, and the ED50 (Mus musculus [4]) was over 130 mg/kg and the Decrease (Rattus norvegicus [8]) was 36%.
With CCSc1nc(-c2ccc(OC)cc2)c(-c2ccc(OC)cc2)[nH]1 the ED50 (Mus musculus [9]) was 11 mg/kg and the ED50 (Rattus norvegicus [2]) was 5 mg/kg.
O=S(=O)(CC(F)(F)F)c1nc(-c2ccc(F)cc2)c(-c2ccc(F)cc2)[nH]1 showed an ED50 (Mus musculus [10]) of 20 mg/kg.
[O-][S+](CC(F)(F)F)c1nc(-c2ccc(Cl)cc2)c(-c2ccc(Cl)cc2)[nH]1 (configuration not stated) showed an ED50 (Rattus norvegicus [2]) of 2.3 mg/kg and an ED50 (Mus musculus [11]) of 5.3 mg/kg.
Cc1ccc(-c2nc(S(=O)(=O)C(F)(F)C(F)F)[nH]c2-c2ccc(C)cc2)cc1 was tested, and the ED50 (Mus musculus [12]) was 11 mg/kg.
With O=S(=O)(c1nc(-c2cccc(F)c2)c(-c2ccccc2)[nH]1)C(F)(F)C(F)F the ED50 (Mus musculus [13]) was 2 mg/kg.
Work on COc1ccc(-c2[nH]c(S(C)(=O)=O)nc2-c2ccccc2)cc1 yielded an ED50 (Mus musculus [14]) of 26 mg/kg and a Decrease (Rattus norvegicus [15]) of 33%.
CSc1nc(-c2cccc(Cl)c2)c(-c2ccccc2)[nH]1 gave an ED50 (Mus musculus [4]) of over 130 mg/kg and a Decrease (Rattus norvegicus [16]) of 43%.
Work on CCS(=O)(=O)c1nc(-c2ccc(OC)cc2)c(-c2ccc(OC)cc2)[nH]1 yielded an ED50 (Mus musculus [17]) of 10 mg/kg and an ED50 (Rattus norvegicus [2]) of 6 mg/kg.
For O=S(=O)(c1nc(-c2ccc(C(F)(F)F)cc2)c(-c2ccccc2)[nH]1)C(F)(F)C(F)F, the ED50 (Mus musculus [18]) was 40 mg/kg.
Work on O=S(=O)(c1nc(-c2ccccc2)c(-c2ccccc2)[nH]1)C(F)(F)C(F)Br (configuration not stated) yielded an ED50 (Mus musculus [19]) of 6.6 mg/kg.
COc1ccc(-c2nc(S(=O)(=O)C(F)(F)C(Br)Br)[nH]c2-c2ccc(OC)cc2)cc1 was tested, and the ED50 (Mus musculus [20]) was 10.8 mg/kg and the ED50 (Rattus norvegicus [2]) was over 9 mg/kg.
[O-][S+](CC(F)(F)F)c1nc(-c2ccccc2)c(-c2ccccc2)[nH]1 (configuration not stated) showed an ED50 (Mus musculus [21]) of 54 mg/kg and an ED50 (Rattus norvegicus [2]) of 75 mg/kg.
For [O-][S+](c1nc(-c2ccc(Cl)cc2)c(-c2ccc(Cl)cc2)[nH]1)C(F)F (configuration not stated), the ED50 (Mus musculus [22]) was 1.3 mg/kg.
With CS(=O)(=O)c1nc(-c2ccccc2Cl)c(-c2ccccc2Cl)[nH]1 the ED50 (Mus musculus [23]) was 108 mg/kg and the ED50 (Rattus norvegicus [2]) was over 50 mg/kg.
CC[S+]([O-])c1nc(-c2ccc(OC)cc2)c(-c2ccc(OC)cc2)[nH]1 (configuration not stated) gave an ED50 (Mus musculus [24]) of 36 mg/kg.
O=S(=O)(c1nc(-c2ccc(F)cc2)c(-c2ccc(C(F)(F)F)cc2)[nH]1)C(F)(F)C(F)F showed an ED50 (Mus musculus [25]) of 18 mg/kg and an ED50 (Rattus norvegicus [2]) of over 1 mg/kg.
Compound COc1ccc2c(c1)c(CC(=O)O)c(C)n2C(=O)c1ccc(Cl)cc1 [INDOMETHACIN] has an ED50 (Mus musculus [26]) of 0.35 mg/kg.
CCCCC1C(=O)N(c2ccccc2)N(c2ccccc2)C1=O [PHENYLBUTAZONE] showed an ED50 (Mus musculus [27]) of 65 mg/kg.
O=S(=O)(c1nc(-c2ccc(F)cc2)c(-c2ccc(F)cc2)[nH]1)C(F)(F)C(F)F [TIFLAMIZOLE] gave an ED50 (Mus musculus [28]) of 0.67 mg/kg.
